Experimental data collected from several papers.
Target: Cyclin-dependent kinase 8 (CDK8, Homo sapiens, UniProt P49336)

C[C@H]1CCN(c2nccc(-c3cnn4ncccc34)n2)C1  remaining binding (binding; 1 µM): 100%
COc1ncc2cc3ccccc3nc2c1C#N  remaining binding (cell-free assay, competition with immobilised ligand; 5 µM): 100%
CC1CCCN1c1nccc(-c2cnn3ncccc23)n1 (centres unmarked)  remaining binding (binding; 1 µM): 100%
CC(=O)C1=C(C)N(c2cccc(C(F)(F)F)c2)C(=O)N[C@@H]1c1ccc(C#N)nc1  remaining binding (cell-free assay, competition with immobilised ligand; 1 µM): 65.3%
CCN1CCN(Cc2ccc(C(=O)Nc3ccc(C)c(Oc4ccc5c(c4)CC(=O)N5)c3)cc2C(F)(F)F)CC1  remaining binding (binding, competition with immobilised ligand; 1 µM): 67%
CN(CCCC(F)(F)F)c1nccc(-c2cnn3ncccc23)n1  remaining binding (binding; 1 µM): 100%
Cc1cc(NC(=O)c2cccc(S(F)(F)(F)(F)F)c2)cc(-n2ccn3nc(-c4cccnc4)cc23)c1  remaining binding (cell-free assay, competition with immobilised ligand; 1 µM): 86.2%
O=C(c1ccc(Nc2nccc(-c3cc4ccccc4s3)n2)cc1)N1CCC(N2CCCC2)CC1  remaining binding (binding, competition with immobilised ligand; 1 µM): 91%
CCOCCn1cc(C(=O)Nc2ccc(-n3nc(-c4cccnc4)cc3C(F)(F)F)cn2)ccc1=O  remaining binding (cell-free assay, competition with immobilised ligand; 1 µM): 100%
N[C@@H]1CCN(c2nccc(-c3cnn4ncccc34)n2)C1  remaining binding (binding; 1 µM): 100%
C[C@H](NC(=O)c1cnc2n1[C@](C)(Cc1ccc(C#N)cc1)C(=O)N2c1cc(Cl)c(F)c(Cl)c1)C(=O)NC1(c2ccccn2)CC1  remaining binding (cell-free assay, competition with immobilised ligand; 1 µM): 100%
Cc1cnn2ncc(-c3ccnc(N(C)C)n3)c2c1  remaining binding (binding; 1 µM): 93%
CO[C@@H](C)c1c(Nc2ccc([C@H](N(C)C(=O)C3CCS(=O)(=O)CC3)C(F)(F)F)cc2)cnc2cc(Cl)nn12  remaining binding (binding, competition with immobilised ligand; 1 µM): 39%
COc1cnc(Nc2cccc(S(N)(=O)=O)c2)nc1N1CCN(c2ccccc2)C(=O)C1  remaining binding (binding, competition with immobilised ligand; 1 µM): 93%
O=C(NCC1CCOCC1)c1n[nH]cc1NC(=O)c1c(F)cccc1F  remaining binding (binding, competition with immobilised ligand; 1 µM): 100%
O=C(c1ccc(Nc2ncc(Cl)c(-c3ccc(Cl)s3)n2)cc1)N1CCC(N2CCCC2)CC1  remaining binding (binding, competition with immobilised ligand; 1 µM): 100%
F[C@@H]1CCN(c2nccc(-c3cnn4ncccc34)n2)C1  remaining binding (binding; 1 µM): 100%
O=C(c1ccc(Nc2ncc(Cl)c(-c3cc4ccccc4s3)n2)cc1)N1CCC(N2CCCC2)CC1  remaining binding (binding, competition with immobilised ligand; 1 µM): 100%
C[C@@]1(Cc2ccc(C#N)cc2)C(=O)N(c2cc(Cl)cc(Cl)c2)c2ncc(C(=O)NC3(c4nc(C5CCC5)no4)CC3)n21  remaining binding (cell-free assay, competition with immobilised ligand; 1 µM): 100%
COc1cnc(Nc2cccc(S(N)(=O)=O)c2)nc1N1CCN(c2ccccc2)CC1  remaining binding (binding, competition with immobilised ligand; 1 µM): 95%
